pIC50: −log10 of the molar value.
Key:
B16 = assay: In vitro cytotoxicity (LC99) was measured against B16 Melanoma cells; assay type: cell-based; settings: mouse
Summary of the method: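 B16 melanoma cells in exponential growth, (2–3) × 10⁶ in 10 mL serum-free MEM, exposed to drug for 2 h, then washed and resuspended in MEM + 10% FBS. Plated at 50–50 000 cells/plate, grown 8 d at 37 °C. Colonies stained with crystal violet and counted. LC99 (2-log drop in colony formation) taken from log-linear part of log surviving fraction vs concentration.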

L1210 [1] = assay: In vitro growth inhibition of L1210 cells 2 hours after administration of compound; assay type: functional, cell-based; settings: Mus musculus, L1210, 2 h
Summary of the method: (§1)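 Exponentially growing L1210 cells at (3–6) × 10⁴/mL in Fischer's medium with 10% horse serum, glutamine and antibiotic-antimycotic. Drug exposure lasted the stated time (2, 8, 24 or 48 h). Cells were then spun down and resuspended in drug-free medium. Coulter counts were taken 48 h after the start of treatment and expressed as percent of control. IC50 is given in μM.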

L1210 [2] = assay: In vitro growth inhibition of L1210 cells 24 hours after administration of compound; assay type: functional, cell-based; settings: Mus musculus, L1210, 24 h; summary of the method: as §1
L1210 [3] = assay: In vitro growth inhibition of L1210 cells 48 hours after administration of compound; assay type: functional, cell-based; settings: Mus musculus, L1210, 48 h; summary of the method: as §1
L1210 [4] = assay: In vitro growth inhibition of L1210 cells 8 hours after administration of compound; assay type: functional, cell-based; settings: Mus musculus, L1210, 8 h; summary of the method: as §1

| Compound | LC99 (B16) [µM] | pIC50 (L1210 [1]) | pIC50 (L1210 [2]) | pIC50 (L1210 [3]) | pIC50 (L1210 [4]) |
| --- | --- | --- | --- | --- | --- |
| CC1CC(C)(C)NC(CCOP(=O)(OC[C@H]2O[C@@H](n3ccc(=O)[nH]c3=O)C[C@@H]2O)N(CCBr)CCBr)O1 (stereo partly specified) | 155 |  |  |  |  |
| CC1CC(C)(C)NC(CCOP(=O)(OC[C@H]2O[C@@H](n3cc(F)c(=O)[nH]c3=O)C[C@@H]2O)N(C)CCCl)O1 (stereo partly specified) | 375 | 6.52 | 7.60 | 8.46 | 6.80 |
| Cc1ccc(S(=O)(=O)OCCN(C)P(=O)(OCCC2NC(C)(C)CC(C)O2)OC[C@H]2O[C@@H](n3cc(F)c(=O)[nH]c3=O)C[C@@H]2O)cc1 (stereo partly specified) | 141 | 6.80 | 7.72 | 8.60 | 7.22 |
| Cc1cn([C@H]2C[C@H](O)[C@@H](COP(=O)(OCCC3NC(C)(C)CC(C)O3)N(CCBr)CCBr)O2)c(=O)[nH]c1=O (stereo partly specified) | 120 |  |  |  |  |
| Cc1cn([C@H]2C[C@H](O)[C@@H](COP(=O)(OCCC3NC(C)(C)CC(C)O3)N(C)CCBr)O2)c(=O)[nH]c1=O (stereo partly specified) | 165 | 4.89 | 5.15 | 6.23 | 4.98 |
| CC1CC(C)(C)NC(CCOP(=O)(OC[C@H]2O[C@@H](n3cc(F)c(=O)[nH]c3=O)C[C@@H]2O)N2CCOCC2)O1 (stereo partly specified) |  | 4.82 | 6.05 | 6.82 | 5.30 |
| CC1CC(C)(C)NC(CCOP(=O)(OC[C@H]2O[C@@H](n3ccc(=O)[nH]c3=O)C[C@@H]2O)N(C)CCCl)O1 (stereo partly specified) |  | 4.40 | 5.22 | 6.26 | 4.78 |
| O=c1[nH]cc(F)c(=O)[nH]1 [FLUOROURACIL] | > 2000 | 5.66 | 6.66 | 6.92 | 6.20 |
| CC1CC(C)(C)NC(CCOP(=O)(OC[C@H]2O[C@@H](n3ccc(=O)[nH]c3=O)C[C@@H]2O)N(C)CCBr)O1 (stereo partly specified) | 319 | 4.70 | 5.89 | 6.37 | 5.09 |
| CC1CC(C)(C)NC(CCOP(=O)(OC[C@H]2O[C@@H](n3cc(F)c(=O)[nH]c3=O)C[C@@H]2O)N(C)CCI)O1 (stereo partly specified) | 95 | 6.72 | 8.22 | 8.70 | 7.12 |
| CC1CC(C)(C)NC(CCOP(=O)(OC[C@H]2O[C@@H](n3cc(F)c(=O)[nH]c3=O)C[C@@H]2O)N(C)CCBr)O1 (stereo partly specified) | 101 | 6.92 | 7.74 | 8.60 | 7.30 |
| CC1CC(C)(C)NC(CCOP(=O)(OC[C@H]2O[C@@H](n3cc(F)c(=O)[nH]c3=O)C[C@@H]2O)N(CCBr)CCBr)O1 (stereo partly specified) | 100 |  |  |  |  |
| CC1CC(C)(C)NC(CCOP(=O)(OC[C@H]2O[C@@H](n3cc(F)c(=O)[nH]c3=O)C[C@@H]2O)N2CCCCC2)O1 (stereo partly specified) | 650 | 6.12 | 7.62 | 8.10 | 6.59 |

— ChEMBL document CHEMBL1128741, “Synthesis and biological evaluation of 5-fluoro-2'-deoxyuridine phosphoramidate analogs” (J Med Chem, 1995)
